The values that follow come from publication PMC3319149 (European Journal of Pharmaceutical Sciences, 2012).

Data set [1] has as its system ASBT-MDCK monolayers. The following applies: passive permeability, ref Balakrishnan et al., 2006b; cited from earlier work.
Data set [2] concerns the target T1, NTCP (Homo sapiens, UniProt Q14973).
T1 sequence (Q14973 1-349): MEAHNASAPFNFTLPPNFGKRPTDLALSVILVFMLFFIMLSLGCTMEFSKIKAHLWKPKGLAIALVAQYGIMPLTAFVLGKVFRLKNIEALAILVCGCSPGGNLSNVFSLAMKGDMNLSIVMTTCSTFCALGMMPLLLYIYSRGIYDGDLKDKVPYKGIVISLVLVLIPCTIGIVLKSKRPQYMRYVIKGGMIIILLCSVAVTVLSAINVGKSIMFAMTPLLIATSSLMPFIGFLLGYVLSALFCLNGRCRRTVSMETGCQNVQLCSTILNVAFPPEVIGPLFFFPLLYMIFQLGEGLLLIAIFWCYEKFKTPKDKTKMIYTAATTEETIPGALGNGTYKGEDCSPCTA
Nature of the data set: Taurocholate uptake inhibition study in NTCP-HEK monolayers. In kind it is cell-based.

The next data set relates to NTCP-HEK monolayers. Nature of the data set: Passive permeability from uptake in sodium-free buffer, NTCP-HEK monolayers. In kind it is in vitro ADME.
Data set [3] deals with T2, ASBT (Homo sapiens, UniProt Q12908).
T2 sequence (Q12908 1-348): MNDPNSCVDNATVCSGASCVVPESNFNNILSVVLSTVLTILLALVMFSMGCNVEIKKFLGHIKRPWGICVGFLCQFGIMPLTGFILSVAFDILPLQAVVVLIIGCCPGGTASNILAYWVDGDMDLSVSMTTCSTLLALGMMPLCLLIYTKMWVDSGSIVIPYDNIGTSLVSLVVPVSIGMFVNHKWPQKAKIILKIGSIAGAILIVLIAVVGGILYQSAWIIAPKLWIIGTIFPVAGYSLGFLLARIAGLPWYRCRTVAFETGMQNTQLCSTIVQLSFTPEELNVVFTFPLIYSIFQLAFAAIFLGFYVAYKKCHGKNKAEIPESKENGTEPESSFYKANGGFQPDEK
The conditions noted are these: read-out: Ki (μM) ASBT; ASBT-MDCK; ref Balakrishnan et al., 2006b; cited from earlier work.

The target in data set [4] is T2, ASBT. The data set can be described thus: Taurocholate uptake inhibition study in ASBT-MDCK monolayers. Format: cell-based. The conditions noted are these: for Ki: read-out: Ki (μM) ASBT, inhibition of [3H]-taurocholate uptake (2.5 μM cold TCA), 10 min, 37 °C.
The target of data set [5] is T2, ASBT. Nature of the data set: Assessment of inhibition type. In kind it is cell-based. The conditions noted are these: inhibitor 152 μM (I/Ki = 10), taurocholate 1–200 μM.
In data set [6] the target is T1, NTCP. Nature of the data set: Assessment of inhibition type. In kind it is cell-based. The conditions noted are these: inhibitor 118 μM (I/Ki = 10), taurocholate 1–200 μM.
For data set [7], the system named is ASBT-MDCK monolayers. Nature of the data set: Passive permeability from uptake in sodium-free buffer, ASBT-MDCK monolayers. In kind it is in vitro ADME.
The target in data set [8] is T2, ASBT. Nature of the data set: Uptake study in ASBT-MDCK monolayers. Format: cell-based.
The target in data set [9] is T1, NTCP. Nature of the data set: Uptake study in NTCP-HEK monolayers. In kind it is cell-based. The method in brief:
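Stably transfected NTCP-HEK cells (hygromycin selection) were seeded at 2.5 × 10⁵/well on poly-D-lysine plates, cultured two days and washed with HBSS. Analogue was given at 1 to 250 μM in HBSS or sodium-free buffer (NaCl replaced by tetraethylammonium chloride). Read-out was acetonitrile lysis then LC/MS. Kinetics were fitted by nonlinear regression (eqns 2, 3). Jmax was normalized to same-occasion taurocholate Jmax. Highest distinguishable Kt = (Jmax/2)/Pp.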

[10] abbreviates: Ki (μM) NTCP, inhibition of [3H]-taurocholate uptake (2.5 μM cold taurocholate), NTCP-HEK monolayers, 5 min, 37 °C.
Where [11] appears, read: passive permeability, sodium-free buffer, NTCP-HEK.
Setting [12] is: read-out: Ki (μM) NTCP, inhibition of [3H]-taurocholate uptake (2.5 μM cold taurocholate), NTCP-HEK monolayers, 5 min, 37 °C.
[13] abbreviates: read-out: NTCP inhibitor class (strong / moderate / weak), class by Ki, NTCP-HEK.

Molecules are shown by their SMILES. “And” between values parts separate entries of the source, which are not always exact repeats. Equal entries are not always repeated. “Also recorded” adds a separate entry of the source. Where two headings read alike, the source gives them in different places. Marks after values point to notes of the source that are not given here. Where only a bound is given, the exact number is not on record here.

`C[C@H](CCC(=O)O)[C@H]1CC[C@H]2[C@@H]3[C@H](O)C[C@@H]4C[C@H](O)CC[C@]4(C)[C@H]3CC[C@]12C` [CDCA, chenodeoxycholic acid, reference compound]: the “ASBT Pp*10^6 (cm/s)” value in the data set with ASBT-MDCK monolayers [1] is reported as 20.7±0.7 ^a ×10^−6 cm/s. The Ki is 0.939 ± 0.057 µM at NTCP [2] (setting [10]) and 1.94 ± 0.17 µM on ASBT [3]. Besides, the “NTCP Pp*10^6 (cm/s)” value with NTCP-HEK monolayers (setting [11]) is 60.7±0.5 ×10^−6 cm/s.

Regarding `C[C@H](CCC(=O)O)[C@H]1CC[C@H]2[C@@H]3[C@@H](OC(=O)c4ccc(F)cc4)C[C@@H]4C[C@H](O)CC[C@]4(C)[C@H]3CC[C@]12C` [Compound 3, 7-(4-fluorobenzoyloxy) ursodeoxycholate], the values for the Ki at NTCP [2] (setting [12]), on NTCP [2] (setting [13]) and at ASBT [4] were 183 ± 32 µM, above 100 µM and 10.3 ± 1.1 µM, respectively.

Consider `C[C@H](CCC(=O)NCC(=O)O)[C@H]1CC[C@H]2[C@@H]3[C@@H](OC(=O)c4cccnc4)C[C@@H]4C[C@H](O)CC[C@]4(C)[C@H]3CC[C@]12C` [Compound 8, 7-nicotinoyl glycoursodeoxycholate], for which the Ki stood at 11.8 ± 2.1 µM at NTCP [2] (setting [12]) and 15.2 ± 0.8 µM at ASBT [4]. Besides, at ASBT [5], the “type of inhibition of ASBT (best fitting model)” value is on record as “competitive inhibitor; also recorded: competitive model was the best fitting model”. Besides, the “NTCP Pp*10^6 (cm/s)” value with NTCP-HEK monolayers (setting [11]) is recorded as 7.26±0.45 ×10^−6 cm/s. Besides, the “type of inhibition of NTCP (best fitting model)” value on NTCP [6] is recorded as “competitive inhibitor; also recorded: competitive model was the best fitting model”. Moreover, the “ASBT Pp*10^6 (cm/s)” value in the data set on ASBT-MDCK monolayers [7] (passive permeability, sodium-free buffer, ASBT-MDCK) is given as 0.95±0.05 ×10^−6 cm/s.

As for `C[C@H](CCC(=O)NCC(=O)O)[C@H]1CC[C@H]2[C@@H]3[C@H](O)C[C@H]4C[C@H](OC(=O)c5cccnc5)CC[C@]4(C)[C@H]3CC[C@]12C` [Compound 10, 3-nicotinoyl glycochenodeoxycholate], at ASBT [8] (Jmax normalized to taurocholate Jmax of the same occasion, ASBT-MDCK), the “ASBT Norm Jmax” value was 2.11 and 2.1. Besides, on ASBT [8] (not normalized, ASBT-MDCK), the “Jmax ASBT” value worked out at 0.000242 nmol/s/cm^2. Further, the “ASBT Kt” value at ASBT [8] (uptake into ASBT-MDCK monolayers, 10 min) was 8.49 µM and 8.49 ± 1.34 µM. The Ki at NTCP [2] (setting [12]) was 5.38 ± 0.44 µM; on NTCP [2] (setting [13]) it was below 25 µM; on ASBT [4], 6.45 ± 0.66 µM. Also, the “NTCP Pp*10^6 (cm/s)” value in the data set on NTCP-HEK monolayers is listed as 12.7±0.9 ×10^−6 cm/s. The “NTCP Norm Jmax” value at NTCP [9] (Jmax normalized to taurocholate Jmax of the same occasion, NTCP-HEK) stood at 1.48. The “Jmax NTCP” value on NTCP [9] (not normalized, NTCP-HEK) is 0.00298 nmol/s/cm^2. Further, at NTCP [9] (uptake into NTCP-HEK monolayers), the “NTCP Kt” value was 16.3 µM and 16.3 ± 3.0 µM. For the same compound, the “ASBT Pp*10^6 (cm/s)” value in the data set with ASBT-MDCK monolayers [7] (MDCK) is listed as 5.62±0.13 ×10^−6 cm/s.

Turning to `C[C@H](CCC(=O)O)[C@H]1CC[C@H]2[C@@H]3C(=O)C[C@@H]4CC(=O)CC[C@]4(C)[C@H]3CC(=O)[C@]12C` [Compound 13, dehydrocholic acid], the Ki on NTCP [2] (setting [10]) was 355 ± 59 µM; at NTCP [2] (NTCP inhibitor class (strong / moderate / weak), class by Ki, NTCP-HEK), above 100 µM. Moreover, the “NTCP inhibitor class (strong / moderate / weak)” value at NTCP [2] (class by Ki, NTCP-HEK) is listed as “weakly”. In addition, the “Ki (μM) ASBT” value on ASBT [4] (inhibition of [3H]-taurocholate uptake (2.5 μM cold TCA), 10 min, 37 °C) was “did not inhibit; also recorded: did not show any ASBT inhibition; also recorded: No inhibition”.

In the case of `COC(=O)CC[C@@H](C)[C@H]1CC[C@H]2[C@@H]3[C@@H](O)C[C@@H]4C[C@H](O)CC[C@]4(C)[C@H]3CC[C@]12C` [Compound 16, methyl ursodeoxycholate], the Ki on NTCP [2] (setting [12]) amounted to 1.22 ± 0.1 µM; on ASBT [4], 29.8 ± 5.1 µM.

Take `C[C@H](CCC(=O)O)[C@H]1CC[C@H]2[C@@H]3[C@@H](O)C[C@@H]4C[C@H](O)CC[C@]4(C)[C@H]3CC[C@]12C` [UDCA, ursodeoxycholic acid, reference compound]: the “ASBT Pp*10^6 (cm/s)” value in the data set with ASBT-MDCK monolayers [1] is 21.2±0.9 ^a ×10^−6 cm/s. The Ki was 4.9 ± 0.47 µM on NTCP [2] (setting [10]) and 22.6 ± 3 µM at ASBT [3]. The “NTCP Pp*10^6 (cm/s)” value in the data set on NTCP-HEK monolayers (setting [11]) is 27.2±0.8 ×10^−6 cm/s.

For the compound `C[C@H](CCC(=O)NCCS(=O)(=O)O)[C@H]1CC[C@H]2[C@@H]3[C@H](O)C[C@@H]4C[C@H](O)CC[C@]4(C)[C@H]3C[C@H](O)[C@]12C` [taurocholate, Taurocholic acid, reference compound], the “taurocholate Kt NTCP” value at NTCP [9] (value Kt was set to in regression) was 5.31 µM.
